# The source made the active and inactive calls. The calls are words filed in the database; no cut-off is given here.
# Test system: not listed separately
# Test: Antiproliferative activity against mouse B16-F10-Luc-G5 cells assessed as cell growth inhibition measured after 24 hrs by luciferase gene assay
# Assay type: functional, cell-based
# Details: not given
# In short: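 Luciferase-expressing murine melanoma cells exposed to a concentration series, with gemcitabine as positive control. Growth read by bioluminescence. IC50 is the mean of three experiments, each with three replicates per concentration, reported ± SD.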
row,SMILES,IC50
1,Cn1cc(NC(=O)c2cc(NC(=O)c3ccc(/C=C/c4ccc(C(F)(F)F)cc4)cc3)cn2C)cc1C(=O)NCCN1CCOCC1,0.16 µM
2,COc1ccc(/C=C/c2ccc(C(=O)Nc3cc(C(=O)Nc4cc(C(=O)NCCN5CCOCC5)n(C(C)C)c4)n(C)c3)cn2)cc1,0.81 µM
3,COc1cccc(/C=C/c2ccc(C(=O)Nc3cc(C(=O)NCCN4CCOCC4)n(C)c3)cc2)c1,0.81 µM
4,Nc1ccn([C@@H]2O[C@H](CO)[C@@H](O)C2(F)F)c(=O)n1 [GEMCITABINE],11 µM
5,COc1cccc(/C=C/c2ccc(C(=O)Nc3cc(C(=O)Nc4cc(C(=O)NCCN5CCOCC5)n(C(C)C)c4)n(C)c3)cc2)c1,1.1 µM
6,CC(C)n1cc(NC(=O)c2cc(NC(=O)c3ccc(/C=C/c4ccc(C(F)(F)F)cc4)cc3)cn2C)cc1C(=O)NCCN1CCOCC1,2.16 µM

# Test system: not listed separately
# Test: (§1) Antiproliferative activity against mouse B16-F10-Luc-G5 cells assessed as cell growth inhibition at 15.36 ug/ml measured after 24 hrs by luciferase gene assay relative to DMSO control
# Assay type: functional
# Details: read-out: GI
row,SMILES,inhibition of growth at 15.36 µg/mL
1,COc1cccc(C(=N)Nc2cc(C(=O)Nc3cc(C(=O)Nc4nc(C(=O)NCCCN(C)C)c(C(C)C)s4)n(C)c3)n(C)c2)c1,34%
2,CCC(C)n1cc(NC(=O)c2ccc(/C=C/c3ccc(OC)cc3)nc2)cc1C(=O)Nc1cc(C(=O)NCCN2CCOCC2)n(C)c1 (stereo not drawn),84%
3,CC(C)c1sc(N)nc1C(=O)Nc1cc(C(=O)NCCN2CCOCC2)n(C)c1,2.2%
4,Cn1cc(NC(=O)c2cc(NC(=O)c3ccc(/C=C/c4ccc(C(F)(F)F)cc4)cc3)cn2C)cc1C(=O)NCCN1CCOCC1,77%
5,COc1ccc(/C=C/c2ccc(C(=O)Nc3cc(C(=O)Nc4cc(C(=O)NCCN5CCOCC5)n(C)c4)n(C)c3)cn2)cc1,44%
6,Cn1cc(NC(=O)c2cc(NC(=O)c3ccc(/C=C/c4cccc(F)c4)cc3)cn2C)cc1C(=O)NCCN1CCOCC1,46%
7,COc1ccc(/C=C/c2ccc(C(=O)Nc3cc(C(=O)N4CCN(C)CC4)n(C)c3)cn2)cc1,59%
8,CSc1ccc(/C=C/c2ccc3cc(C(=O)Nc4cc(C(=O)Nc5cc(C(=O)NCCN6CCOCC6)n(C)c5)n(C)c4)ccc3n2)cc1,19%
9,CCC(C)n1cc(NC(=O)c2cc(NC(=O)c3ccc(/C=C/c4ccc(OC)cc4)nc3)cn2C)cc1C(=O)NCCN1CCOCC1 (stereo not drawn),84%
10,COc1ccc(/C=C/c2ccc(C(=O)Nc3cc(C(=O)Nc4cc(C(=O)NCCN5CCOCC5)n(C(C)C)c4)n(C)c3)cn2)cc1,83%
11,CC(C)n1cc(NC(=O)c2cc(NC(=O)c3cnc(Cl)c(Cl)c3)cn2C)cc1C(=O)Nc1cc(C(=O)NCCCN(C)C)n(C)c1,16.1%
12,COc1cccc(/C=C/c2ccc(C(=O)Nc3cc(C(=O)Nc4cc(C(=O)NCCC(=N)N)n(C)c4)n(C)c3)cc2)c1,67%
13,CC(C)c1nc(N)sc1C(=O)Nc1cc(C(=O)Nc2cc(C(=O)NCCN3CCOCC3)n(C)c2)n(C)c1,57%
14,COc1cccc(/C=C/c2ccc(C(=O)Nc3cc(C(=O)N4CCN(C)CC4)n(C)c3)cc2)c1,76%
15,COc1cccc(/C=C/c2ccc(C(=O)Nc3cc(C(=O)NCCN4CCOCC4)n(C)c3)cc2)c1,55%
16,COc1cccc(C(=N)Nc2cc(C(=O)Nc3cc(C(=O)Nc4nc(C(=O)NCCCN(C)C)c(CCC(C)C)s4)n(C)c3)n(C)c2)c1,34%
17,Cn1cc(NC(=O)c2cc(NC(=O)c3ccc(/C=C/c4ccc5nonc5c4)cc3)cn2C)cc1C(=O)NCCN1CCOCC1,30.9%
18,Cn1cc(NC(=O)c2ccc(/C=C/c3cnc4ccccc4c3)cc2)cc1C(=O)NCCN1CCOCC1,72%
19,Cc1sc(NC(=O)c2ccc3c(c2)C(=O)c2ccccc2C3=O)cc1C(=O)Nc1cc(C(=O)Nc2cc(C(=O)NCCCN(C)C)n(C)c2)n(CCC(C)C)c1,40%
20,Cn1cc(NC(=O)c2cc(NC(=O)c3ccc(/C=C/c4ccc5nsnc5c4)cc3)cn2C)cc1C(=O)NCCN1CCOCC1,37%
21,COc1ccc(/C=C/c2ccc(C(=O)Nc3cc(C(=O)Nc4cc(C(=O)NCCN5CCOCC5)n(C)c4)n(C(C)C)c3)cn2)cc1,85%
22,COc1cccc(C(=N)Nc2ccc(C(=O)Nc3cc(C(=O)Nc4cc(C(=O)NCCN5CCOCC5)n(C)c4)n(C)c3)cc2)c1,77%
23,COc1cccc(/C=C/c2ccc(C(=O)Nc3cc(C(=O)Nc4cc(C(=O)NCCN5CCOCC5)n(C(C)C)c4)n(C)c3)cc2)c1,88%

# Organism: Mus musculus
# Test: as §1
# Assay type: functional
# Details: not given
row,SMILES,growth inhibition (GI)
1,COc1cccc(/C=C/c2ccc(C(=O)Nc3cc(C(=O)Nc4cc(C(=O)NCCN5CCOCC5)n(C)c4)n(C)c3)cc2)c1,inactive
2,CC(=O)Nc1cc(C(=O)Nc2cc(C(=O)Nc3cc(C(=O)NCCCN(C)C)n(C)c3)n(C)c2)c(C)s1,inactive
3,CC(C)CCc1sc(NC(=O)c2cc(NC(=O)c3ccc(/C=C/c4cc5ccccc5nc4Cl)cc3)cn2C)nc1C(=O)NCCN1CCOCC1,inactive
4,COc1cccc(C(=O)Nc2nc(C(=O)Nc3cc(C(=O)Nc4cc(C(=O)NCCCN(C)C)n(C)c4)n(C)c3)c(C(C)C)s2)c1,inactive
5,COc1cccc(C(=N)Nc2cc(C(=O)Nc3cc(C(=O)Nc4cc(C(=O)NCCCN5CCOCC5)n(C)c4)n(C)c3)n(C)c2)c1,inactive
6,CC(=N)Nc1cc(C(=O)Nc2cc(C(=O)Nc3cc(C(=O)NCCCN(C)C)n(C)c3)n(C)c2)n(C)c1,inactive
7,CC(=N)Nc1cc(C(=O)Nc2cc(C(=O)Nc3nc(C(=O)NCCCN(C)C)c(CCC(C)C)s3)n(C)c2)n(C)c1,inactive
8,CC(=O)Nc1cc(C(=O)Nc2cc(C(=O)Nc3cc(C(=O)Nc4cc(C(=O)NCCCN(C)C)n(C)c4)n(CCC(C)C)c3)n(C)c2)n(C)c1,inactive
9,Cn1cc(NC(=O)c2cc(NC(=O)c3ccc(/C=C/c4cccc(C(F)(F)F)c4)nc3)cn2C)cc1C(=O)NCCN1CCOCC1,inactive
10,COc1ccc(/C=C(/C(=O)Nc2cc(C(=O)Nc3cc(C(=O)NCCCN(C)C)n(C)c3)n(C)c2)c2ccc(OC)cc2)cc1,inactive
11,Cn1cc(NC(=O)c2cc(NC(=O)c3cc(NC(=O)c4ccc(Cl)cc4Cl)cn3C)cn2C)cc1C(=O)NCCCN1CCOCC1,inactive
12,CC(C)n1cc(NC(=O)c2cc(NC(=O)c3cnc4ccccc4n3)cn2C)cc1C(=O)Nc1cc(C(=O)NCCCN(C)C)n(C)c1,inactive
13,Cn1cc(NC(=O)c2cc(NC(=O)c3ccc(/C=C/c4ccc(F)cc4)cc3)cn2C)cc1C(=O)NCCN1CCOCC1,inactive

# Test system: not listed separately
# Test: Potency index, ratio of gemcitabine IC50 to compound IC50 for mouse B16-F10-Luc-G5 cells
# Assay type: functional
# Details: not given
row,SMILES,Ratio IC50
1,Cn1cc(NC(=O)c2cc(NC(=O)c3ccc(/C=C/c4ccc(C(F)(F)F)cc4)cc3)cn2C)cc1C(=O)NCCN1CCOCC1,70

# Test system: not listed separately
# Test: Drug internalization in nucleus of mouse B16-F0-luc cells at 3 and 30 ug/ml measured after 1 hr by DAPI staining based fluorescence microscopic analysis
# Assay type: ADME
# Details: not given
row,Drug uptake,SMILES
1,Dose-dependent effect,CN(C)c1ccc(/C=C/c2ccc(C(=O)Nc3cc(C(=O)Nc4cc(C(=O)NCCN5CCOCC5)n(C)c4)n(C)c3)cn2)cc1

# Test system: Hepatocyte
# Test: Cellular uptake in rat hepatocytes at 7.5 uM measured after 24 hrs by fluorescence analysis
# Assay type: ADME, cell-based
# Details: not given
# In short: (§2)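 Primary hepatocyte monolayers exposed to 7.5µM compound over 24 h, with DMSO control. Uptake checked by fluorescence microscopy using red, green and blue filter settings. Morphology assessed by phase contrast with a x20 wet lens, including images at 60 min.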
row,Drug uptake,SMILES
1,Not Active,Cn1cc(NC(=O)c2cc(NC(=O)c3ccc(/C=C/c4ccc(C(F)(F)F)cc4)cc3)cn2C)cc1C(=O)NCCN1CCOCC1

# Test system: Hepatocyte
# Test: Cytotoxicity against rat hepatocytes assessed as change in cell morphology at 7.5 uM measured up to 24 hrs by phase contrast microscopic analysis
# Assay type: cell-based
# Details: not given
# In short: as §2
row,SMILES,Activity
1,Cn1cc(NC(=O)c2cc(NC(=O)c3ccc(/C=C/c4ccc(C(F)(F)F)cc4)cc3)cn2C)cc1C(=O)NCCN1CCOCC1,Non-toxic

# Test system: Hepatocyte
# Test: Cytotoxicity against rat hepatocytes assessed as reduction in cell viability at 7.5 uM measured up to 24 hrs
# Assay type: cell-based
# Details: not given
row,SMILES,Activity
1,Cn1cc(NC(=O)c2cc(NC(=O)c3ccc(/C=C/c4ccc(C(F)(F)F)cc4)cc3)cn2C)cc1C(=O)NCCN1CCOCC1,Non-toxic

# Test system: not listed separately
# Test: Drug internalization in nucleus of mouse B16-F0-luc cells at 250 uM measured after 1 hr by DAPI staining based fluorescence microscopic analysis
# Assay type: ADME
# Details: not given
# In short: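 B16-F0-luc mouse melanoma cells exposed to the fluorescent S-MGB probe at two concentrations for 1 hr, with DMSO-only and Hoechst 33342 nuclear-stain controls. Examined live on an inverted fluorescence microscope (x20 objective) under brightfield and UV or DAPI filter sets. Nuclear localisation judged by overlaying fluorescence on brightfield images. Two experiments with separately prepared cells.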
row,SMILES,Drug uptake
1,CCOc1ccc(-c2nc3cc(-c4nc5cc(N6CCN(C)CC6)ccc5[nH]4)ccc3[nH]2)cc1.Cl.Cl.Cl,Active

# From ChEMBL document CHEMBL3822427, “An evaluation of Minor Groove Binders as anti-lung cancer therapeutics” (Bioorg Med Chem Lett, 2016)
